Test results taken from ChEMBL document CHEMBL5661984, “Allosteric ligands for the pharmacologically dark receptors GPR68 and GPR65” (Nature, 2015).
Blank lines part the entries; values can stand above or below the molecule they belong to. Calls of active or inactive are those of the source.

Tests used:
[1] = target: T1, G-protein coupled receptor 68 (Homo sapiens, UniProt Q15743); experiment: Positive allosteric modulator activity at GPR68 expressed in human HEK293T cells assessed as proton-mediated calcium release at 10 uM incubated for 10 mins by Fluo-4 Direct calcium dye based FLIPR assay (reference value: 1.30 %); assay type: functional, cell-based
[2] = Positive allosteric modulator activity at GPR68 E160K mutant transfected in human HEK293T cells assessed as proton-mediated calcium release at 10 uM incubated for 10 mins by Fluo-4 Direct calcium dye based FLIPR assay (reference value: 1.38 +/- 0.01 %); details: HEK-293T, condition central nervous system disease
[3] = Positive allosteric modulator activity at GPR68 E160Q mutant transfected in human HEK293T cells assessed as proton-mediated calcium release at 10 uM incubated for 10 mins by Fluo-4 Direct calcium dye based FLIPR assay (reference value: 1.25 +/- 0.01 %); details: HEK-293T, condition central nervous system disease
[4] = Positive allosteric modulator activity at GPR68 R189L mutant transfected in human HEK293T cells assessed as proton-mediated calcium release at 10 uM incubated for 10 mins by Fluo-4 Direct calcium dye based FLIPR assay (reference value: 1.42 +/- 0.01 %); details: HEK-293T, condition central nervous system disease
[5] = Positive allosteric modulator activity at GPR68 R189M mutant transfected in human HEK293T cells assessed as proton-mediated calcium release at 10 uM incubated for 10 mins by Fluo-4 Direct calcium dye based FLIPR assay (reference value: 1.43 +/- 0.01 %); details: HEK-293T, condition central nervous system disease
[6] = Positive allosteric modulator activity at GPR68 H269F mutant transfected in human HEK293T cells assessed as proton-mediated calcium release at 10 uM incubated for 10 mins by Fluo-4 Direct calcium dye based FLIPR assay (reference value: 1.57 +/- 0.01 %); details: HEK-293T, condition central nervous system disease
[7] = Positive allosteric modulator activity at GPR68 E160K mutant transfected in human HEK293T cells assessed as proton-mediated calcium release at 10 uM incubated for 10 mins by Fluo-4 Direct calcium dye based FLIPR assay (reference value: 6.79 +/- 0.02); assay type: cell-based; details: HEK-293T
[8] = Positive allosteric modulator activity at GPR68 E160Q mutant transfected in human HEK293T cells assessed as proton-mediated calcium release at 10 uM incubated for 10 mins by Fluo-4 Direct calcium dye based FLIPR assay (reference value: 6.86 +/- 0.04); assay type: cell-based; details: HEK-293T
[9] = Positive allosteric modulator activity at GPR68 R189L mutant transfected in human HEK293T cells assessed as proton-mediated calcium release at 10 uM incubated for 10 mins by Fluo-4 Direct calcium dye based FLIPR assay (reference value: 6.85 +/- 0.02); assay type: cell-based; details: HEK-293T
[10] = Positive allosteric modulator activity at GPR68 R189M mutant transfected in human HEK293T cells assessed as proton-mediated calcium release at 10 uM incubated for 10 mins by Fluo-4 Direct calcium dye based FLIPR assay (reference value: 6.77 +/- 0.01); assay type: cell-based; details: HEK-293T
[11] = Positive allosteric modulator activity at GPR68 H269F mutant transfected in human HEK293T cells assessed as proton-mediated calcium release at 10 uM incubated for 10 mins by Fluo-4 Direct calcium dye based FLIPR assay (reference value: 6.44 +/- 0.02); assay type: cell-based; details: HEK-293T
[12] = target: T1, G-protein coupled receptor 68; experiment: Positive allosteric modulator activity at GPR68 expressed in human HEK293T cells assessed as cAMP production in presence of H+ proton by Split-luciferase based luminescence counter analysis (reference value: 26.4 to 43.8 %); assay type: functional, cell-based; details: filed as positive allosteric modulator
Outline: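 Proton concentration-response of GPR68 (wild type or E160A/K/Q, R189L/M, H269F mutants) in transiently transfected HEK293-T cells. Read-out: GloSensor cAMP, with luciferin loading 90 min at 37°C at pH 8.4. Run with and without increasing modulator concentrations; 20 min at room temperature before luminescence. Proton KA fixed to the proton EC50 without modulator. KB, τA, α, β fitted globally with an operational allosteric model. n=4.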

[13] = target: T1, G-protein coupled receptor 68; experiment: Positive allosteric modulator activity at GPR68 expressed in human HEK293T cells assessed as cAMP production in presence of H+ proton by Split-luciferase based luminescence counter analysis (reference value: 6.53 to 6.72); assay type: functional, cell-based
[14] = target: T1, G-protein coupled receptor 68; experiment: Positive allosteric modulator activity at GPR68 expressed in human HEK293T cells assessed as proton-mediated phosphatidylinositol hydrolysis on pH 8.4 at 10 uM incubated for 20 mins by TriLuxMicroBeta counter analysis; assay type: functional, cell-based
Outline: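 GPR68-transfected HEK293-T cells labeled overnight with 3H-inositol (1 μCi/well) in inositol-free DMEM with 5% dialyzed FBS. Treated for 20 min at pH 8.4 in HBSS with 10 mM HEPES, 10 mM MES and 20 mM LiCl, compound at 10 μM. Extracted with 50 mM ice-cold formic acid, 30 min at 4°C. Captured on YSi beads and counted (cpm/well). n=3. 4-parameter logistic fit.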

[15] = target: C-X-C chemokine receptor type 4 (Homo sapiens) (UniProt P61073); experiment: Agonist activity against CXCR4 receptor (unknown origin) transfected in human HEK293T cells at 10 uM incubated for 15 mins in presence of CXCL12 by luminescence counter analysis; assay type: functional, cell-based
Outline: (§1)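 HEK293-T cells transiently transfected with CXCR4 and the GloSensor cAMP reporter, plated in DMEM with 1% dialyzed FBS. Test compound at 10 μM in 20 mM HEPES/HBSS, pH 7.4, 15 min at room temperature. Agonist mode: luciferin (4 mM final) plus 200 nM isoproterenol added, 20 min. Antagonist mode: compound 10 min, then reference agonist at EC80 for 10 min, then luciferin/isoproterenol. Luminescence read. CXCL12 (1 or 3 μM) is the agonist control and AMD3100 (10 μM) the antagonist control. n=2.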

[16] = target: C-X-C chemokine receptor type 4 (Homo sapiens) (UniProt P61073); experiment: Antagonist activity against CXCR4 receptor (unknown origin) transfected in human HEK293T cells at 10 uM incubated for 15 mins in presence of AMD3100 by luminescence counter analysis; assay type: functional, cell-based; outline: as §1
[17] = Toxicity in C57BL/6 mouse assessed as improvement in learning and spatial memory at 10 mg/kg administered for 30 mins by hidden platform test; assay type: organism-based; details: in vivo, 0.5 h
[18] = Toxicity in C57BL/6 mouse assessed as improvement in contextual memory at 10 to 30 mg/kg administered for 30 mins; assay type: organism-based; details: in vivo, 0.5 h, dose 10-30 mg/kg
[19] = Toxicity in C57BL/6 mouse assessed as improvement in cue memory at 10 to 30 mg/kg administered for 30 mins by Morris water maze test; assay type: organism-based; details: in vivo, 0.5 h, dose 10-30 mg/kg
[20] = Toxicity in C57BL/6 mouse assessed as improvement in learning and spatial memory at 30 mg/kg administered for 30 mins by hidden platform test; assay type: organism-based; details: in vivo, 0.5 h
[21] = Toxicity in C57BL/6 mouse assessed as decreased contextual memory retrieval; details: in vivo
Outline: (§2)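 Fear conditioning in wild-type and GPR68 KO C57BL/6J congenic mice. Training was 8 min: 3 pairings of a 30-s, 90 dB, 5 kHz tone with a 2-s, 0.6 mA foot shock. Context freezing scored at 24 h over 5 min; cue test at 48 h over 6 min. Freezing defined as no movement for 0.5 s. Compound 10 mg/kg in 10% Tween 80 or saline, 30 min before training. n=6–8 per group. Two-way ANOVA with Bonferroni post-hoc test.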

[22] = organism: Mus musculus; experiment: […] activity against GPR68 knockout C57BL/6 mouse assessed as contextual memory retrieval; assay type: functional, organism-based; outline: as §2
[23] = Toxicity in C57BL/6 mouse assessed as cued memory retrieval by Morris water maze test; details: in vivo
[24] = organism: Mus musculus; experiment: Antipsychotic activity against GPR68 knockout C57BL/6 mouse assessed as cued memory retrieval by Morris water maze test; assay type: functional, organism-based
[25] = target: T2, G-protein coupled receptor 65 (Homo sapiens, UniProt Q8IYL9); experiment: Antagonist activity against GPR65 (unknown origin) transfected in human HEK293T cells incubated for 15 mins by luminescence counter analysis; assay type: functional, cell-based; details: filed as antagonist
Outline: (§3)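 GloSensor split-luciferase cAMP assay. HEK293-T cells transiently co-transfected with GPR65 (wild type or the D153A, R187L, F242A or Y272A mutant) and GloSensor 7A reporter. Cells plated in DMEM with 1% dialyzed FBS for at least 6 h, then loaded with luciferin (4 mM, in drug buffer pH 8.4) for 90 min at 37°C. Compounds added at set pH in HBSS with 10 mM HEPES/10 mM MES, with TAPS for higher pH. Luminescence read after about 20 min at room temperature. Data normalized to buffer basal and fitted to a 4-parameter logistic.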

[26] = target: T2, G-protein coupled receptor 65; experiment: Antagonist activity against GPR65 (unknown origin) transfected in human HEK293T cells incubated for 15 mins in presence of BTB09089 by luminescence counter analysis; assay type: functional, cell-based; details: filed as antagonist; outline: as §3

T1 sequence (Q15743 whole entry): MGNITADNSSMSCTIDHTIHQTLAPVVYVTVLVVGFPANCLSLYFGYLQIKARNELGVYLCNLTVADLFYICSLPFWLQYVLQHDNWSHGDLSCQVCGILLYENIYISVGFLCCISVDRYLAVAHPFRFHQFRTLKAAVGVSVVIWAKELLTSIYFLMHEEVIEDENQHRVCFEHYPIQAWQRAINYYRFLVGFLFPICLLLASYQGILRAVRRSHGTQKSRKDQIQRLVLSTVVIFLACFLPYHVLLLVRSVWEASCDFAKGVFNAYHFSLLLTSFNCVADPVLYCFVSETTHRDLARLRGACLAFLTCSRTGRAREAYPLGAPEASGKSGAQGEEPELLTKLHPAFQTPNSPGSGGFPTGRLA
Sequence of C-X-C chemokine receptor type 4 (Homo sapiens) (P61073 whole entry): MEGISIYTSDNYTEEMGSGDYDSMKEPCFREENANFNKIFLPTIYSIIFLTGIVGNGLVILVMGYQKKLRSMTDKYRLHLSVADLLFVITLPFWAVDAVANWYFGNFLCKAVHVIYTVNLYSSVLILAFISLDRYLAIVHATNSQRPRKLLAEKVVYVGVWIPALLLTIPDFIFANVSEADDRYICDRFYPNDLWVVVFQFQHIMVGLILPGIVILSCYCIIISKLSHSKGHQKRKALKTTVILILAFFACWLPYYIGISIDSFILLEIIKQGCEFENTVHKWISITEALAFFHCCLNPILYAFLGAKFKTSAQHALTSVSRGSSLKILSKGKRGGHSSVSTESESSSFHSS
T2 sequence (Q8IYL9 whole entry): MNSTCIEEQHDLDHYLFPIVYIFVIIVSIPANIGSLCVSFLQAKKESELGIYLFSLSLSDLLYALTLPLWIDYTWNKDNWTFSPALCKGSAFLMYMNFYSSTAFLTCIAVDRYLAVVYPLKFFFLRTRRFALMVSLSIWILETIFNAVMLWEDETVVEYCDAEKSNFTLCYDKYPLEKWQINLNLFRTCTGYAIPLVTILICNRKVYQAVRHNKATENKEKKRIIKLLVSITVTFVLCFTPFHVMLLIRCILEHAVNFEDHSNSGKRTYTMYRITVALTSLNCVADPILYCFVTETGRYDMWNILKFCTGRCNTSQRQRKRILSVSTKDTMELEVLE

Emax [1]: 1.33%
EC50 [7]: 0.158 µM
EC50 [8]: 0.234 µM
EC50 [9]: 0.129 µM
EC50 [10]: 0.186 µM
EC50 [11]: 0.339 µM
Emax [12]: 43.1%
EC50 [13]: 0.158 µM
Activity [14]: inactive
Activity [15]: inactive
Activity [16]: inactive
Structure (SMILES): Nc1nc(NCc2ccccc2)nc(-c2cccc(CO)c2)n1 [ZINC32547799]
Emax at 10 µM [2]: 1.38%
Emax at 10 µM [3]: 1.21%
Emax at 10 µM [4]: 1.36%
Emax at 10 µM [5]: 1.35%
Emax at 10 µM [6]: 1.52%
Activity [17]: Non-Toxic
Activity [18]: Non-Toxic
Activity [19]: Non-Toxic
Activity [20]: Toxic
Activity [21]: Non-Toxic
Activity [22]: inactive
Activity [23]: Non-Toxic
Activity [24]: inactive

Activity [25]: Active
Activity [26]: Active
Structure (SMILES): Cc1nc(-c2ncccn2)sc1C(=O)O[C@@H](c1ccccc1)c1ccncc1
